Experimental data reported in PubChem BioAssay.
Calls of active or inactive are those of the source.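 How the source made its calls, unless noted: active means fluorescence slope higher than the sample average by over 3 SD (cut at about -0.22 in these data, passing the limit was not always enough); inactive means the rest.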

Legend:
[1] = inhibitors of TNFa-induced NFkB p65 translocation, primary screen, imaging, HUVEC, MLSMR starter and 10KST1 sets (AID 438;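 active means inhibition above 20% together with a positive visual image hit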;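 further: compound added about 3h40 before a 20 min TNFalpha stimulation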;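 on inhibition: signal is the nuclear over cytoplasmic p65 intensity ratio per well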); conditions: HUVEC TNFa-induced p65 nuclear translocation; cell count: measured here: nuclei count (cytotoxicity indicator), at 2.08 µM; inhibition: at 2 µM, stronger effect = higher value, 0% TNFa-plus-vehicle, 100% no-TNFa wells
[2] = endothelial E-selectin expression blockers – imaging, HUVEC, immunofluorescence, MLSMR starter and 10KST1 sets, primary screen (AID 487;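 active means visually confirmed hit in the image check and inhibition above 20%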;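 on inhibition: signal is fraction of cell area covered by stained E-selectin grains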;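 on nuclei count: 100% = median nuclei count of all wells on the same plate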); conditions: HUVEC TNFalpha-induced E-selectin immunofluorescence imaging, at 2 µM; inhibition: stronger effect = higher value; nuclei count: measured here: cell number, toxicity
[3] = Primary imaging screen for DUSP6 inhibitors that restore phospho-Erk in transfected HeLa cells, chemical complementation (AID 609;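 active means compounds giving at least 50% inhibition in the cell-based MKP-3 phosphatase rescue imaging test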;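 on inhibition: phospho-Erk level distribution per well compared with pooled transfected vehicle control wells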); conditions: HeLa MKP-3 transfected, phospho-Erk imaging KS statistic, at 10 µM, cells stimulated with TPA for 15 min
[4] = biological target: Dual specificity protein phosphatase 6 (Homo sapiens) (UniProt Q16828); assay: as above; conditions: HeLa MKP-3 transfected, phospho-Erk imaging KS statistic; at 10 µM; stronger effect = higher value; cells stimulated with TPA for 15 min
Chain of Dual specificity protein phosphatase 6 (Homo sapiens) (Q16828 whole entry, looked up): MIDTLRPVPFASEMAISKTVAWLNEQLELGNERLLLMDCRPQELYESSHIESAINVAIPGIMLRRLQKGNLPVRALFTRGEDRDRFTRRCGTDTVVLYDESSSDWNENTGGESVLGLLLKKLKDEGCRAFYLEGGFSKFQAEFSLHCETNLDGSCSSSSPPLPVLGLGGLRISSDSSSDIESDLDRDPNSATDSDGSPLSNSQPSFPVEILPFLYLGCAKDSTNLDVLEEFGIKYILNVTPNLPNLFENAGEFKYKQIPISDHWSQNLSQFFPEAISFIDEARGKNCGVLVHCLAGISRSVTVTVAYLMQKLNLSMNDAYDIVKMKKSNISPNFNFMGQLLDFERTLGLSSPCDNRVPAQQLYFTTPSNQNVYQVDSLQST

[5] = biological target: Voltage-gated potassium channel subunit beta-2 (Rattus norvegicus) (UniProt P62483); assay: inhibitors of rat Kvbeta2 reductase activity – biochemical, NADPH fluorescence, primary screen (AID 622); conditions: recombinant KvBeta, 4-cyanobenzaldehyde reduction, at 10 µM, stronger effect = higher value;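 further: slope of raw intensity against log time taken from 70 to 1610 s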
Chain of Voltage-gated potassium channel subunit beta-2 (Rattus norvegicus) (P62483 whole entry, looked up): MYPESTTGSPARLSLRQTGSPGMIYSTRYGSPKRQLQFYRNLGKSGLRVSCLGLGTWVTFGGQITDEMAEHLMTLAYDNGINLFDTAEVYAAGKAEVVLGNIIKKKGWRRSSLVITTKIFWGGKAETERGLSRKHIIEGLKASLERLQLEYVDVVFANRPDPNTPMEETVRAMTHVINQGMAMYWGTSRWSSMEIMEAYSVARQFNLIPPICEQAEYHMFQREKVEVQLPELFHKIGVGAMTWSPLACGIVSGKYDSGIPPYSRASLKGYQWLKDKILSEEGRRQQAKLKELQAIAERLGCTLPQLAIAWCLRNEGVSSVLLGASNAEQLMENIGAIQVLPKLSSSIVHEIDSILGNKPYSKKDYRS

[6] = biological target: Voltage-gated potassium channel subunit beta-2 (Rattus norvegicus) (UniProt P62483); assay: enhancers of rat Kvbeta2 NADPH turnover – biochemical, NADPH fluorescence, primary screen (AID 623;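 active means NADPH fluorescence slope more negative than the mean of all samples by about 3 SD, 99.7% confidence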;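 further: fluorescence intensity change per second fitted from 20 to 320 s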); conditions: Recombinant KvBeta, NADPH fluorescence decrease slope, 10 min; at 10 µM; stronger effect = lower value
[7] = biological target: Alpha-2C adrenergic receptor (Homo sapiens) (UniProt P18825); assay: compounds altering alpha2C-coupled GIRK flux – cell-based, HEK293 alpha2C/GIRK1/2, thallium flux, primary screen (AID 624;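 active means fluorescence slope after compound addition differing from the mean of all screened samples at 99.7% confidence, in either direction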;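 further: slope of fluorescence ratio to pre-addition baseline per second over 15 to 24 s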); conditions: thallium flux BTC fluorescence, at 10 µM, actives lie on both sides
Chain of Alpha-2C adrenergic receptor (Homo sapiens) (P18825 whole entry, looked up): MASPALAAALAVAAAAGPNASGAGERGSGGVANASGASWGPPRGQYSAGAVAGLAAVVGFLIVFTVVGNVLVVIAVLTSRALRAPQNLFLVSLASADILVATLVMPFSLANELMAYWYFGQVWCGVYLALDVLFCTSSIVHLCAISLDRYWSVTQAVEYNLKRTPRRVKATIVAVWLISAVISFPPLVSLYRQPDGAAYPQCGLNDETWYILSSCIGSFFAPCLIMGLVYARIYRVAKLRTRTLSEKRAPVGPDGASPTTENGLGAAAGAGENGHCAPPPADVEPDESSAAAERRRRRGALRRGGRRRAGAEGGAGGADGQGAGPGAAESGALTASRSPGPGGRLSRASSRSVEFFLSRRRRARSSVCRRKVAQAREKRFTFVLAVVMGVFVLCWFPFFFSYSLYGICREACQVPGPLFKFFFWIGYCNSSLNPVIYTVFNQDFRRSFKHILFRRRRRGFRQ

[8] = inhibitors of larval lipid processing in zebrafish, primary screen, whole organism, PED6 fluorescence, gall bladder and intestine (AID 686;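 active means a full or partial loss of lipid-probe fluorescence in the fish gall bladder, intestine or both, judged by eye; inactive means no fluorescence loss, or compound toxic to the fish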;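 further: larvae 5 to 7 days old with five fish per well; signal comes from phospholipase A2 cleavage of quenched PED6 carried via bile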); conditions: Zebrafish larvae PED6 lipid processing, fluorescence scoring; screened at 20 µM (by protocol)
Method in brief: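 Incubation: overnight exposure of larvae to compound plus PED6 / Test system: live zebrafish larvae aged 5-7 days, whole organism / Amount: 5 larvae per well / Read-out basis: visual per-well fluorescence inhibition score / Signal: visual fluorescence microscopy scoring of gall bladder, gut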

[9] = loss of swimming-algae plug formation – whole organism, Chlamydomonas reinhardtii, WT vs cilia-less mutant, absorbance, 96-well, primary screen (AID 463189;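 active means inhibition at or above 50% relative to wild type and mutant plate controls; inactive means inhibition below 50%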;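 further: 0% = wild type cc124 cells in DMSO and 100% = ciliumless bld1 mutant cells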); conditions: Chlamydomonas reinhardtii gravitaxis, OD600 absorbance, 2 days; at 10 µM; stronger effect = higher value
[10] = measured here: cell density z-score
[11] = measured here: nuclear c-Myc green intensity z-score
[12] = measured here: nuclear pErk red intensity z-score, stronger effect = higher value

SMILES	cell count [1]	inhibition [1]	inhibition [2]	nuclei count [2]	z-score [3, 10]	z-score [3, 11]	z-score [3, 12]	inhibition [4]	fluorescence slope [5]	NADPH fluorescence slope [6]	slope [7]	outcome [8]	inhibition [9]
CC1(C)NC(=O)N(CC(O)COc2ccccc2C(=O)Nc2ccccc2)C1=O (stereo not given)	418	-22.7% (inactive)	-2.7% (inactive)	93.5%	-0.97	1.76	-1.28	14% (inactive)	-0.495 (inactive)	-0.000337 (inactive)	0.00492 (inactive)	inactive	18.8% (inactive)
CCCc1cc(-c2nc(N)ncc2-c2ccc3c(c2)OCCCO3)c(O)cc1OC	570	-16.3% (inactive)	-136% (inactive)	122%	0.844	-1.91	-0.934	11.9% (inactive)	-0.519 (inactive)	-5.4e-05 (inactive)	0.00422 (inactive)	inactive	91.5% (active)
Fc1cnc(N2CCOCC2)nc1NCc1ccccc1	649	-2.3% (inactive)	32.4% (inactive)	156%	-0.315	0.582	0.114	6.51% (inactive)	-0.388 (inactive)	-5.9e-05 (inactive)	0.00592 (inactive)	inactive	0.319% (inactive)
CCCCCc1ccc(-c2ccc(=O)[nH]n2)cc1	455	-1.5% (inactive)	-85% (inactive)	107%	1.16	-0.256	-1.03	15.1% (inactive)	-0.516 (inactive)	-2.1e-05 (inactive)	0.00535 (inactive)	inactive	-28.2% (inactive)
COCc1cc(C)nc(SCC(=O)Nc2ccc(C)c(C)c2)c1C#N	618	-2.6% (inactive)	-92.9% (inactive)	161%	-2.03	0.714	1.02	5.65% (inactive)	-0.269 (inactive)	-9.9e-06 (inactive)	0.00532 (inactive)	inactive	-8.23% (inactive)
CCOC(=O)c1nc2nc(C)c(Cl)c(=O)n2[nH]1	529	3.9% (inactive)	-83.9% (inactive)	153%	0.438	-0.565	-0.252	14% (inactive)	-0.497 (inactive)	-4.1e-05 (inactive)	0.00501 (inactive)	inactive	0.754% (inactive)
O=C1CC(c2ccco2)CC(O)=C1C=Nc1cc(Cl)ccc1O (stereo not given)	416	-17% (inactive)	-77.9% (inactive)	152%	-1.18	-0.564	1.32	1.04% (inactive)	-0.386 (inactive)	-5.2e-05 (inactive)	0.00522 (inactive)	inactive	17.7% (inactive)
CC1(C)Cc2c(oc3ncn4ncnc4c23)CO1	587	-8.9% (inactive)	-143% (inactive)	102%	-0.312	-1.57	0.382	13.2% (inactive)	-0.569 (inactive)	-8.8e-05 (inactive)	0.00443 (inactive)	inactive	18.4% (inactive)
O=C(CC(c1ccccc1)c1ccco1)N1CCOCC1 (stereo not given)	294	-28.3% (inactive)	-96.2% (inactive)	84.1%	-0.599	0.143	-0.229	14% (inactive)	-0.429 (inactive)	-4.9e-05 (inactive)	0.00649 (inactive)	inactive	-5.11% (inactive)
COc1ccc(-c2oc3ncn4nc(Cc5ccccc5)nc4c3c2-c2ccc(OC)cc2)cc1	561	-7.8% (inactive)	-106% (inactive)	175%	0.18	0.751	0.443	-6.06% (inactive)	-0.319 (inactive)	-1.7e-05 (inactive)	0.0116 (inactive)	inactive	-5.31% (inactive)
O=C(c1nsnc1-c1ccccc1O)N1CCCCC1	500	-8% (inactive)	-58.8% (inactive)	86.9%	0.333	0.0172	0.334	17.8% (inactive)	-0.563 (inactive)	-9.1e-06 (inactive)	0.007 (inactive)	inactive	24.8% (inactive)
Fc1ccc(OCCOCCNCC2CCCO2)cc1 (stereo not given)	369	0.4% (inactive)	-35.4% (inactive)	84.5%	0.189	0.788	0.463	15.1% (inactive)	-0.557 (inactive)	-4.4e-05 (inactive)	0.00452 (inactive)	inactive	43.6% (inactive)
CC(=O)c1cc(CN2CCCCC2)cc(OC(C)C)c1	667	-6.7% (inactive)	-53.2% (inactive)	172%	0.66	-1.57	1.24	-3.98% (inactive)	-0.505 (inactive)	-5.3e-05 (inactive)	0.00431 (inactive)	inactive	10.4% (inactive)
O=S(CCc1ccncc1)Cc1ccccc1 (stereo not given)	337	-23.4% (inactive)	-114% (inactive)	140%	-0.83	1.38	2.01	-14% (inactive)	-0.427 (inactive)	-0.000147 (inactive)	0.00701 (inactive)	inactive	-11.4% (inactive)
Cc1[nH]c(=O)[nH]c(=O)c1S(=O)(=O)N1CCCC1	473	-7.5% (inactive)	-107% (inactive)	116%	-1.16	0.0534	0.397	-3.98% (inactive)	-0.476 (inactive)	-0.000255 (inactive)	0.00533 (inactive)	inactive	-0.601% (inactive)
CN1CCc2c(sc3c2C(=O)NC(c2ccco2)N3)C1 (stereo not given)	554	-12% (inactive)	-9.3% (inactive)	170%	-0.0126	-0.484	0.477	4.72% (inactive)	-0.43 (inactive)	-3.1e-06 (inactive)	0.00594 (inactive)	inactive	7.66% (inactive)
CCCCOc1nc2ccccc2nc1C(C#N)C(=O)NC1CCCCC1 (stereo not given)	320	-10.2% (inactive)	-124% (inactive)	151%	-1.21	0.194	1.47	-15.8% (inactive)	-0.41 (inactive)	-0.00013 (inactive)	0.00654 (inactive)	inactive	1.58% (inactive)
CCOC(=O)C(C)Oc1nc(Oc2ccccc2)nc(N(C)C)n1 (stereo not given)	645	-4.1% (inactive)	-25.5% (inactive)	183%	0.393	-0.772	1.44	-7.79% (inactive)	-0.497 (inactive)	-5.5e-05 (inactive)	0.00486 (inactive)	inactive	-18.7% (inactive)
c1cncc(Oc2cccc(Oc3cccnc3)c2)c1	388	-2.6% (inactive)	-116% (inactive)	133%	-0.336	0.96	-0.973	-2.07% (inactive)	-0.426 (inactive)	-1.4e-05 (inactive)	0.00527 (inactive)	inactive	-16% (inactive)
O=C(C1=C(O)C(=O)N(CCCN2CCOCC2)C1c1ccccn1)c1cccs1 (stereo not given)	506	-11.2% (inactive)	-117% (inactive)	136%	-1.2	-0.158	2.08	-3.5% (inactive)	-0.495 (inactive)	-5.5e-05 (inactive)	0.00674 (inactive)	inactive	-6.32% (inactive)
CC1(C)Cc2c(sc3nc4n(c(=N)c23)CCCCC4)CO1	637	-5.2% (inactive)	57.2% (inactive)	169%	-0.678	2.31	-0.487	-7.28% (inactive)	-0.414 (inactive)	-4.7e-05 (inactive)	0.00482 (inactive)	inactive	-1.35% (inactive)
CCOc1ccc2c(C)nc(NC3=NC(C)(C)C=C(C)N3)nc2c1	641	-3.1% (inactive)	46.4% (inactive)	158%	-1.28	1.6	1.26	-9.66% (inactive)	-0.373 (inactive)	-4.2e-05 (inactive)	0.00624 (inactive)	inactive	19.3% (inactive)
N#CC(C(=O)NC1CC1)c1nc2ccccc2nc1N1CCN(C/C=C/c2ccccc2)CC1 (stereo not given)	507	-4.6% (inactive)	-99.8% (inactive)	164%	-0.376	0.378	1.69	2.46% (inactive)	-0.304 (inactive)	-1.2e-05 (inactive)	-0.000245 (inactive)	inactive	26.9% (inactive)
CCSc1nc(N)c2c3c(sc2n1)CCC3	602	-14.1% (inactive)	-20.6% (inactive)	146%	0.476	0.818	0.254	7.7% (inactive)	-0.408 (inactive)	-4.9e-05 (inactive)	0.00637 (inactive)	inactive	-5.03% (inactive)
Cc1cccc(OCC(=O)N2CCC(N3CCOCC3)CC2)c1	356	-12.6% (inactive)	-156% (inactive)	149%	2.22	-1.72	0.299	17% (inactive)	-0.406 (inactive)	-4.5e-05 (inactive)	0.00455 (inactive)	inactive	11.3% (inactive)
